Laboratory results: ChEMBL document CHEMBL3124924, “Bifunctional ethyl 2-amino-4-methylthiazole-5-carboxylate derivatives: synthesis and in vitro biological evaluation as antimicrobial and anticancer agents” (2014)
≈ marks a conversion by molar mass, not a printed value. Calls of active or inactive are those of the source. The calls are words filed in the database; no cut-off is given here.

Tests used:
Bacillus spizizenii [1] = experiment: Antibacterial activity against Bacillus subtilis ATCC 6633 assessed as growth inhibition after 48 hrs by two-fold serial dilution assay; assay type: functional; details: ATCC 6633, 48 h
Outline: (§1)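 Twofold serial broth dilution run on compounds giving inhibition zones of 13 mm or more. Organisms pre-grown in suitable broth at 37 °C, 24 h for bacteria and 48 h for fungi. Dilution series 200, 100, 50, 25, 12.5, 6.25. Each 5 mL tube inoculated with 0.1 mL and incubated 37 °C for 48 h. Tubes scored for presence or absence of growth.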

Candida albicans = experiment: Antifungal activity against Candida albicans ATCC 10231 assessed as growth inhibition at 1 mg/mL after 48 hrs by agar-cup diffusion method; assay type: functional; details: ATCC 10231, 48 h, read-out: DIZ
Outline: (§2)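 Agar-cup diffusion: 1 mL of 6 h broth culture seeded per 100 mL molten sterile agar at 45 °C and poured into plates. 8 mm cups cut, each filled with 0.1 mL of 1 mg/mL test solution. Incubated 37 °C for 24 h, 48 h for C. albicans. DMSO control per organism. Inhibition zone diameter in mm, mean of three measurements.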

Escherichia coli [2] = experiment: Bactericidal activity against Escherichia coli ATCC 25922 after 18 hrs; assay type: functional; details: ATCC 25922, 18 h
Outline: (§3)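 Continuation of the broth-dilution MIC test. A loopful from each tube without visible growth spread on a quarter of a Mueller-Hinton agar plate and incubated 18 h. Lowest concentration giving no growth on subculture taken as the MBC.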

PC-3 = experiment: Cytotoxicity against human PC3 cells assessed as growth inhibition at 10 uM after 48 hrs by SRB assay; assay type: functional; details: PC-3, 48 h, read-out: GI
Outline: (§4)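 NCI-60 one-dose primary screen run by the NCI Drug Evaluation Branch across the full 60-line panel. Single high-dose treatment with 48 h continuous drug exposure. Cell growth estimated by sulforhodamine B protein staining. Results given as percent growth of treated cells and expressed as percentage growth inhibition.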

Staphylococcus aureus [3] = experiment: Antibacterial activity against Staphylococcus aureus ATCC 6538 assessed as growth inhibition at 1 mg/mL after 24 hrs by agar-cup diffusion method; assay type: functional; details: ATCC 6538, 24 h, read-out: DIZ; outline: as §2
Escherichia coli [4] = experiment: Antibacterial activity against Escherichia coli ATCC 25922 assessed as growth inhibition after 48 hrs by two-fold serial dilution assay; assay type: functional; details: ATCC 25922, 48 h; outline: as §1
MOLT-4 = experiment: Cytotoxicity against human MOLT4 cells assessed as growth inhibition at 10 uM after 48 hrs by SRB assay; assay type: functional; details: MOLT-4, 48 h, read-out: GI; outline: as §4
NCI-H322M = experiment: Cytotoxicity against human NCI-H322M cells assessed as growth inhibition at 10 uM after 48 hrs by SRB assay; assay type: functional; details: read-out: GI; outline: as §4
Pseudomonas aeruginosa [5] = experiment: Antibacterial activity against Pseudomonas aeruginosa ATCC 27853 assessed as growth inhibition at 1 mg/mL after 24 hrs by agar-cup diffusion method; assay type: functional; details: ATCC 27853, 24 h, read-out: DIZ; outline: as §2
SR = experiment: Cytotoxicity against human SR cells assessed as growth inhibition at 10 uM after 48 hrs by SRB assay; assay type: functional; details: read-out: GI; outline: as §4
IGROV-1 = experiment: Cytotoxicity against human IGROV1 cells assessed as growth inhibition at 10 uM after 48 hrs by SRB assay; assay type: functional; details: IGROV-1, 48 h, read-out: GI; outline: as §4
Pseudomonas aeruginosa [6] = experiment: Antibacterial activity against Pseudomonas aeruginosa ATCC 27853 assessed as growth inhibition after 48 hrs by two-fold serial dilution assay; assay type: functional; details: ATCC 27853, 48 h; outline: as §1
Staphylococcus aureus [7] = experiment: Bactericidal activity against Staphylococcus aureus ATCC 6538 after 18 hrs; assay type: functional; details: ATCC 6538, 18 h; outline: as §3
LOX IMVI = experiment: Cytotoxicity against human LOXIMVI cells assessed as growth inhibition at 10 uM after 48 hrs by SRB assay; assay type: functional; details: read-out: GI; outline: as §4
[8] = Cytotoxicity against human Hs578T cells assessed as growth inhibition at 10 uM after 48 hrs by SRB assay; assay type: functional; details: Hs-578T, read-out: GI; outline: as §4
UACC-62 = experiment: Cytotoxicity against human UACC62 cells assessed as growth inhibition at 10 uM after 48 hrs by SRB assay; assay type: functional; details: UACC-62, 48 h, read-out: GI; outline: as §4
MCF7 = experiment: Cytotoxicity against human MCF7 cells assessed as growth inhibition at 10 uM after 48 hrs by SRB assay; assay type: functional; details: MCF7, 48 h, read-out: GI; outline: as §4
K562 = experiment: Cytotoxicity against human K562 cells assessed as growth inhibition at 10 uM after 48 hrs by SRB assay; assay type: functional; details: K562, 48 h, read-out: GI; outline: as §4
Staphylococcus aureus [9] = experiment: Antibacterial activity against Staphylococcus aureus ATCC 6538 assessed as growth inhibition after 48 hrs by two-fold serial dilution assay; assay type: functional; details: ATCC 6538, 48 h; outline: as §1
SF-268 = experiment: Cytotoxicity against human SF268 cells assessed as growth inhibition at 10 uM after 48 hrs by SRB assay; assay type: functional; details: SF-268, 48 h, read-out: GI; outline: as §4
[10] = Cytotoxicity against human NCI-ADR-RES cells assessed as growth inhibition at 10 uM after 48 hrs by SRB assay; assay type: functional; details: read-out: GI; outline: as §4
RPMI-8226 = experiment: Cytotoxicity against human RPMI8226 cells assessed as growth inhibition at 10 uM after 48 hrs by SRB assay; assay type: functional; details: RPMI-8226, 48 h, read-out: GI; outline: as §4
A498 = experiment: Cytotoxicity against human A498 cells assessed as growth inhibition at 10 uM after 48 hrs by SRB assay; assay type: functional; details: A498, 48 h, read-out: GI; outline: as §4
CCRF-CEM = experiment: Cytotoxicity against human CCRF-CEM cells assessed as growth inhibition at 10 uM after 48 hrs by SRB assay; assay type: functional; details: read-out: GI; outline: as §4
HCT-15 = experiment: Cytotoxicity against human HCT15 cells assessed as growth inhibition at 10 uM after 48 hrs by SRB assay; assay type: functional; details: HCT-15, 48 h, read-out: GI; outline: as §4
HOP-92 = experiment: Cytotoxicity against human HOP92 cells assessed as growth inhibition at 10 uM after 48 hrs by SRB assay; assay type: functional; details: HOP-92, 48 h, read-out: GI; outline: as §4
T47D = experiment: Cytotoxicity against human T47D cells assessed as growth inhibition at 10 uM after 48 hrs by SRB assay; assay type: functional; details: read-out: GI; outline: as §4
Aspergillus niger = experiment: Antifungal activity against Aspergillus niger assessed as growth inhibition at 1 mg/mL after 24 hrs by agar-cup diffusion method; assay type: functional, organism-based; outline: as §2
U-251 = experiment: Cytotoxicity against human U251 cells assessed as growth inhibition at 10 uM after 48 hrs by SRB assay; assay type: functional; details: U-251, 48 h, read-out: GI; outline: as §4
Bacillus spizizenii [11] = experiment: Antibacterial activity against Bacillus subtilis ATCC 6633 assessed as growth inhibition at 1 mg/mL after 24 hrs by agar-cup diffusion method; assay type: functional; details: ATCC 6633, 24 h, read-out: DIZ; outline: as §2
HCC 2998 = experiment: Cytotoxicity against human HCC2998 cells assessed as growth inhibition at 10 uM after 48 hrs by SRB assay; assay type: functional; details: HCC 2998, 48 h, read-out: GI; outline: as §4
[12] = Cytotoxicity against human UO31 cells assessed as growth inhibition at 10 uM after 48 hrs by SRB assay; assay type: functional; details: UO-31, 48 h, read-out: GI; outline: as §4
Pseudomonas aeruginosa [13] = experiment: Bactericidal activity against Pseudomonas aeruginosa ATCC 27853 after 18 hrs; assay type: functional; details: ATCC 27853, 18 h; outline: as §3

## Cc1nc(NC(=O)Nc2ccccc2)sc1C(=O)NN
Bacillus spizizenii [1]
  MIC: 25 µg/mL (≈ 85.8 µM)
Candida albicans
  zone of inhibition at 1000 µg/mL: > 13 mm
Escherichia coli [2]
  MBC: 12.5 µg/mL (≈ 42.9 µM)
PC-3
  inhibition of growth at 10 µM: < 10%
Staphylococcus aureus [3]
  zone of inhibition at 1000 µg/mL: > 13 mm
Escherichia coli [4]
  MIC: 12.5 µg/mL (≈ 42.9 µM)
MOLT-4
  inhibition of growth at 10 µM: < 10%
NCI-H322M
  inhibition of growth at 10 µM: 22%
Pseudomonas aeruginosa [5]
  zone of inhibition at 1000 µg/mL: > 13 mm
SR
  inhibition of growth at 10 µM: 25.8%
IGROV-1
  inhibition of growth at 10 µM: < 10%
Pseudomonas aeruginosa [6]
  MIC: 50 µg/mL (≈ 172 µM)
Staphylococcus aureus [7]
  MBC: 12.5 µg/mL (≈ 42.9 µM)
LOX IMVI
  inhibition of growth at 10 µM: 10.1%
[8]
  inhibition of growth at 10 µM: 2.83%
UACC-62
  inhibition of growth at 10 µM: 11.9%
MCF7
  inhibition of growth at 10 µM: 2.96%
K562
  inhibition of growth at 10 µM: < 10%
Staphylococcus aureus [9]
  MIC: 12.5 µg/mL (≈ 42.9 µM)
SF-268
  inhibition of growth at 10 µM: < 10%
[10]
  inhibition of growth at 10 µM: 6.43%
RPMI-8226
  inhibition of growth at 10 µM: < 10%
A498
  inhibition of growth at 10 µM: 3.17%
CCRF-CEM
  inhibition of growth at 10 µM: < 10%
HCT-15
  inhibition of growth at 10 µM: 9.63%
HOP-92
  inhibition of growth at 10 µM: < 10%
T47D
  inhibition of growth at 10 µM: < 10%
Aspergillus niger
  growth inhibition (GI): inactive
U-251
  inhibition of growth at 10 µM: < 10%
Bacillus spizizenii [11]
  zone of inhibition at 1000 µg/mL: > 13 mm
HCC 2998
  inhibition of growth at 10 µM: 6.85%
[12]
  inhibition of growth at 10 µM: 28%
Pseudomonas aeruginosa [13]
  MBC: 100 µg/mL (≈ 343 µM)
